Source: ChEMBL document CHEMBL3804769, “Antibacterial Diamines Targeting Bacterial Membranes” (J Med Chem, 2016)
The source made the active and inactive calls. No cut-off for these calls is given here.

Columns and labels:
Pseudomonas aeruginosa [1] = test: Antibacterial activity against Pseudomonas aeruginosa PAO1 ATCC 47085 incubated overnight by microbroth dilution method; type: functional
Summary of the method: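 Bacteria grown in LB medium. CLSI microbroth dilution in 96-well plates, overnight at 37 °C without shaking. MIC99 taken as the lowest concentration giving complete growth inhibition. Three independent determinations, reported as mean ± SD.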

Staphylococcus aureus [2] = test: Antibacterial activity against methicillin-resistant Staphylococcus aureus clinical isolate 10082B SPA type 1 after 24 hrs by microbroth dilution method; type: functional
Summary of the method: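 MRSA isolates from ICU surfaces, stored at −80 °C and grown in Mueller-Hinton broth. Overnight cultures diluted and added to serially diluted compound at ~10⁵ CFU/mL, broth microdilution. Plates incubated 24 h at 37 °C, growth read as absorbance at 620 nm. MIC99 taken as the lowest concentration giving complete growth inhibition.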

Staphylococcus aureus [3] = test: Bactericidal activity against Staphylococcus aureus RN4220 ATCC 35556 in exponential-phase assessed as reduction in bacterial burden at 4 times MIC99 after 2 to 6 hrs by time-kill assay; type: functional, organism-based
Summary of the method: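 Overnight cultures washed and resuspended in PBS, then diluted 100-fold into LB (exponential-phase model) or into 1% PBS (stationary-phase model). Test agent added at 4× MIC99. Incubated at 37 °C with shaking at 200 rpm. CFU counted on LB agar at 0, 2, 4 and 6 h.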

[4] = Selectivity index, ratio of CC50 for human A549 cells to MIC99 for Staphylococcus aureus RN4220 ATCC 35556; type: toxicity, cell-based; conditions: read-out: Selectivity Index
Summary of the method: (§1)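 CC50: HEK293T/17 or A549 cells seeded at 10⁴ per well in DMEM with 10% FBS at 37 °C, 5% CO2. After 24 h, wells PBS-washed and serially diluted compound applied for 48 h, with viability read by MTS and CC50 taken by nonlinear regression. MIC99 by CLSI broth microdilution, overnight at 37 °C without shaking, from three independent tests. SI = CC50/MIC99.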

[5] = Selectivity index, ratio of CC50 for human A549 cells to MIC99 for Escherichia coli ANS1; summary of the method: as §1
Caenorhabditis elegans [6] = test: Toxicity in adult L4/juvenile L1 stages of Caenorhabditis elegans N2 assessed as effect on viable eggs production at 64 ug/ml incubated for 96 hrs measured every 12 hrs; type: organism-based; conditions: in vivo
Summary of the method: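 C. elegans N2 maintained on NGM agar at 22 °C. Compound mixed into molten NGM agar at 64 μg/mL. L4 adults, L1 juveniles and synchronized eggs transferred onto test plates and kept 96 h at 22 °C. Checked every 12 h for death, development and egg production. Gentamicin and […] as controls.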

Caenorhabditis elegans [7] = test: Toxicity in adult L4/juvenile L1 stages of Caenorhabditis elegans N2 assessed as effect on locomotion at 64 ug/ml incubated for 96 hrs measured every 12 hrs; type: organism-based; conditions: in vivo
Staphylococcus aureus [8] = test: Antibacterial activity against Staphylococcus aureus RN4220 ATCC 35556 in early exponential-phase assessed as lysis of cells at 2 times MIC99 after 30 to 60 mins by transmission electron microscopy; type: functional, organism-based
Summary of the method: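 Cells grown in LB to early exponential phase (OD600 ~0.4). Exposed to 2× MIC99 for 15–60 min, washed twice in phosphate buffer, fixed in 2.5% glutaraldehyde, then imaged by transmission electron microscopy.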

Staphylococcus aureus [9] = test: Potentiation of kanamycin-induced antibacterial activity against Staphylococcus aureus RN4220 ATCC 35556 assessed as reduction in kanamycin MIC99 at 0.5 times MIC99 after 24 hrs by checkerboard assay relative to control; type: functional
Summary of the method: (§2)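 Checkerboard assay: compound serially diluted along one axis of a 96-well plate and antibiotic along the other, in LB. Each well inoculated with 2 × 10⁴ CFU and incubated 24 h at 37 °C. ΣFIC = FIC A + FIC B, where each FIC is the combination MIC99 divided by the MIC99 of that drug alone.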

Staphylococcus aureus [10] = test: Potentiation of kanamycin-induced antibacterial activity against Staphylococcus aureus RN4220 ATCC 35556 assessed as kanamycin MIC at 0.5 times MIC99 after 24 hrs by checkerboard assay (reference value: 16 ug/ml); type: functional; conditions: RN4220 ATCC 35556, 24 h; summary of the method: as §2
Staphylococcus aureus [11] = test: Bactericidal activity against Staphylococcus aureus RN4220 ATCC 35556 assessed as reduction in bacterial burden at 0.5 times MIC99 after 3 to 24 hrs by time kill assay in presence of 0.5 times MIC99 of kanamycin relative to control; type: functional
Summary of the method: (§3)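 Combination time-kill in LB at 1 × 10⁶ CFU/mL starting inoculum. Arms were compound or kanamycin alone at 1× and 0.5× MIC99, and the two combined at 0.5× MIC99 each. Incubated at 37 °C with shaking at 300 rpm. Viable counts taken by dilution and plating on LB agar at 0, 3, 6 and 24 h.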

Pseudomonas aeruginosa [12] = test: Bactericidal activity against Pseudomonas aeruginosa PAO1 ATCC 47085 assessed as reduction in bacterial burden at 0.5 times MIC99 after 3 to 24 hrs by time kill assay in presence of 0.5 times MIC99 of kanamycin relative to control; type: functional, organism-based; summary of the method: as §3

Cl.Cl.S=C(NCCCNCCCCCNCCCNC(=S)NCC(c1ccccc1)c1ccccc1)NCC(c1ccccc1)c1ccccc1
MIC99 (Pseudomonas aeruginosa [1]): 8 µg/mL
MIC99 (Staphylococcus aureus [2]): 1 µg/mL
Activity (Staphylococcus aureus [3]): Active
selectivity ratio [4]: 32
Selectivity Index [5]: 32
Activity (Caenorhabditis elegans [6]): Non-toxic
Activity (Caenorhabditis elegans [7]): Non-toxic
Activity (Staphylococcus aureus [8]): Active
fold change (FC) (Staphylococcus aureus [9]): 8
MIC99 (Staphylococcus aureus [10]): 2 µg/mL
Activity (Staphylococcus aureus [11]): >2 deltalog10CFU/ml
Activity (Pseudomonas aeruginosa [12]): Active
